High-throughput results (PubChem BioAssay)
M5 ag: human M5 muscarinic receptor agonists, primary screen, CHO-K1 cells, Fluo-8 calcium fluorescence; Muscarinic acetylcholine receptor M5 (Homo sapiens), P08912; CHO-K1 hM5 cells; 0% DMSO wells, 100% maximal acetylcholine response; activation, % at 3 µM; actives 0.19% (n = 360,000); AID 624037, 2012;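 active = activation above the run's mean over test compounds plus 3 SD, cut at about 23% in these data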;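 also: signal is peak over basal fluorescence ratio across the kinetic read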
Target sequence (P08912 whole entry, looked up): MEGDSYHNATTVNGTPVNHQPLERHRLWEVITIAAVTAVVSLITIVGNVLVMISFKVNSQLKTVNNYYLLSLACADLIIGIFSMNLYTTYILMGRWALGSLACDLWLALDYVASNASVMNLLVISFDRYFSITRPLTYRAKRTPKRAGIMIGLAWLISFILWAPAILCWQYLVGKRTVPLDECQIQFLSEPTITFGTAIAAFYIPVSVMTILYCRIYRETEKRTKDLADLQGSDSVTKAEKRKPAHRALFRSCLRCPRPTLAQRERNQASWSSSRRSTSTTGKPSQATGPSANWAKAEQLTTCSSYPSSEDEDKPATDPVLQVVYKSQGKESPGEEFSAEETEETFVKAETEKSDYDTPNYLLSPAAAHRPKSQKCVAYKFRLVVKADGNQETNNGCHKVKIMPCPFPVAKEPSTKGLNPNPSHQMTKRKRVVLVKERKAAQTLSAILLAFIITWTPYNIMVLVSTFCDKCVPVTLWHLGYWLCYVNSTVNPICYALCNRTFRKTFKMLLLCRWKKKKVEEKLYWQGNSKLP
CHRM5 PAM: human M5 muscarinic receptor positive allosteric modulators, primary screen, CHO-K1 cells, Fluo-8 calcium fluorescence. activation, % at 3 µM. actives 0.3% (n = 360,000). CHO-K1 hM5, ACh EC20 PAM; 0% = ACh EC20, 100% = ACh EC100;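 active = activation above the run cutoff, the mean activation of all test compounds plus 3 SD, cut at about 18% in these data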
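System: CHO-K1 cell line with stable human muscarinic M5 receptor expression | Also added: EC20 acetylcholine as agonist stimulus | Compound: One concentration, 3 µM final (nominal) | Timing: Fluo-8 loading 80 min at 37 °C plus 30 min room temperature | Measured by: Fluo-8 calcium dye fluorescence, kinetic read | Read-out basis: % activation, ACh-normalized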
CHRM1 antagonist: human M1 muscarinic receptor antagonists, primary screen, CHO-K1 cells, Fluo-8 calcium fluorescence, 1536-well. CHO-K1 hM1, ACh EC80 antagonist. inhibition, % at 3 µM. actives 1.3% (n = 360,000). AID 588852, 2011;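 active = percent inhibition above its own plate's cutoff, namely the mean of that plate's compound wells plus 3 SD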;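 also: peak over basal fluorescence ratio during 140 s after agonist addition; 0% = ACh EC80 plus DMSO and 100% = DMSO alone without agonist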
M5 antag: human M5 muscarinic receptor antagonists, primary screen, CHO cells, Fluo-8 calcium fluorescence; actives 0.59% (n = 360,000); inhibition, % at 3 µM; CHO-hM5 cells, ACh EC80;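 active = inhibition above a per-plate cutoff, the mean of that plate's test compounds plus 3 SD, cut at about 27% in these data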;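 also: 0% = acetylcholine EC80 with DMSO and 100% = DMSO without agonist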
CHRM1 PAM: human M1 muscarinic receptor positive allosteric modulators, primary screen, CHO-K1 cells, Fluo-8 calcium fluorescence, 1536-well | CHO-K1 hM1, ACh EC20; 0% = ACh EC20, 100% = maximal ACh | actives 0.088% (n = 360,000) | AID 588819, 2011 | activation, % at 3 µM; in the data active = activation above about 19%, passing the limit was not always enough
M1 ag: human M1 muscarinic receptor agonists, primary screen, Fluo-8 calcium fluorescence, CHO-K1 cells, HTS | Muscarinic acetylcholine receptor M1 (Homo sapiens), P11229 | CHO-K1 hM1, agonist mode; 0% DMSO, 100% acetylcholine EC100 | activation, % at 3 µM | actives 0.33% (n = 360,000) | AID 588814, 2011;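 active = activation above the run's mean compound activation plus 3 SD, cut at about 16% in these data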;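 also: peak over basal fluorescence ratio within a 140 s kinetic read after compound addition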
Numbers without * were called inactive; / = no result shown. Only some compounds are listed: those with a hit (about 2.1% of all), similar ones and a draw of the others.

SMILES | M5 ag | CHRM5 PAM | CHRM1 antagonist | M5 antag | CHRM1 PAM | M1 ag
CC(=O)c1c(C)n(CC(=O)NCc2ccc3c(c2)OCO3)c2ccccc12 | 1 | -18 | 4 | 29* | -3 | 4
COc1ccc(C(C)(C)C)cc1NS(=O)(=O)c1cccc2cccnc12 | -4 | -6 | -7 | 6 | 32* | 0
CCCN1C(=O)SC(CC(=O)Nc2ccccc2)C1=O (configuration not stated) | 0 | -2 | 12 | -9 | 0 | -1
CSc1nc(Cl)c(C#N)c(-c2ccc(C)cc2)n1 | 1 | 6 | -14 | -4 | 9 | 3
CC(C)(C)n1nnnc1C(c1cccc(C#N)c1)N1CCCCCC1 (configuration not stated) | 3 | 26* | -21 | 9 | 6 | -3
CCCN(C(=O)c1ccc(N2CCCC2=O)cc1)c1c(N)n(Cc2ccccc2)c(=O)[nH]c1=O | -2 | 1 | -3 | 3 | -3 | -3
CCc1ccc(NC(=O)CSc2nnnn2C)cc1 | -1 | -2 | -3 | 5 | 2 | -4
O=C(NC1CC2CCCC(C1)N2Cc1ccccc1)C1CCCCC1 (configuration not stated) | -8 | -1 | 38* | -5 | -18 | -5
Cc1ccc(C(=O)NCCn2cc(SCC(=O)Nc3cc(C)on3)c3ccccc32)cc1 | 36* | -21 | 3 | 1 | -6 | -6
Cc1cc(C)nc(-n2nc(C)cc2NC(=O)CN2CCC(C)CC2)n1 | -2 | 2 | -13 | 4 | 20* | -7
CCOC(=O)C1CCCN(C(=O)C2CCN(C(=O)Nc3ccccc3)CC2)C1 (configuration not stated) | -2 | 8 | -17 | -1 | 8 | 1
CC(C)NC(=S)Nc1ccc(Oc2ccccc2)cc1 | -1 | -6 | -5 | 3 | 2 | -2
c1ccc(CCCNc2ncnc3nc[nH]c23)cc1 | 9 | -9 | 2 | -3 | -5 | 21*
Cc1ccc(NC(=O)[C@@H]2CCCN2C(=O)c2cccs2)cc1S(=O)(=O)N1CCCCC1 | -3 | 7 | -12 | 1 | 6 | -8
CCOc1cc(/C=C(/C#N)c2ccc(F)cc2)ccc1OCc1ccc(C(=O)O)o1 | 3 | 4 | -51 | -19 | 23* | 5
O=C(Nc1ccc(F)c(Cl)c1)c1ccc2c(c1)OCO2 | -7 | 6 | -18 | -14 | 6 | -5
O=C(NCc1ccccc1)C(=O)c1cn(CC(=O)N2CCOCC2)c2ccccc12 | 1 | 4 | -10 | 1 | 16 | 1
Cc1ccccc1NC(=S)NC(=O)/C=C/c1ccco1 | 5 | 22* | -29 | -17 | 18 | 0
CCOC(=O)c1cnc2ccc(C)cc2c1OCc1cc(F)cc(F)c1 | -3 | 4 | -27 | -12 | 9 | -1
CCOC(=O)C1CCCN(C(=O)COc2ccc(C(=O)c3ccc(F)cc3)cc2)C1 (configuration not stated) | 5 | -2 | 1 | 7 | 1 | -2
O=S(=O)(Nc1cccnc1)c1ccccc1 | -4 | 1 | -12 | -4 | 13 | -6
CCN(CC)C(CNC(=O)CSc1nnnn1-c1ccc(C)c(C)c1)c1ccco1 (configuration not stated) | -1 | -2 | 8 | 9 | -10 | -8
Cc1cc(C(=O)Nc2ccc(Nc3ccccc3)cc2)ccc1[N+](=O)[O-] | 2 | -1 | -5 | -3 | -2 | -2
CCC(C)c1c(O)nc(SCC(=O)N2CCOCC2)[nH]c1=O (configuration not stated) | 2 | 1 | -21 | -5 | 25* | 3
Cc1cc(C)n(CC(=O)N2c3ccccc3Sc3ccccc32)n1 | -13 | -12 | 38* | 7 | -22 | -6
SMILES | M5 ag | CHRM5 PAM | CHRM1 antagonist | M5 antag | CHRM1 PAM | M1 ag
N=C1/C(=C\c2coc3ccc(O)cc3c2=O)C(=O)N=C2SC=CN12 | 65* | -29 | 21 | 26 | -12 | 25*
CCN1CCN(c2nc(-c3ccccc3)c3ccccc3n2)CC1 | -8 | -7 | 47* | 4 | -29 | -11
CCn1c(C)c(C(C)=O)c(NCc2ccccc2)nc1=S | -6 | 1 | 51* | -8 | -22 | -9
COc1cccc(NC(=O)Nc2nc(SC(C)(C)C)ns2)c1 | 14 | -25 | 37* | 23 | -15 | 6
Cc1ccc(C(C)C)c(OCCn2ccnc2C)c1 | -7 | -17 | 99* | 57* | -30 | -10
CC1CCN(S(=O)(=O)c2ccc(Oc3ccc([N+](=O)[O-])cc3)cc2)CC1 | 0 | -1 | 30* | 0 | -18 | -6
COc1ccccc1C(=O)CSc1ccccn1 | 0 | -16 | 10 | 27* | -2 | -7
COc1ccccc1C(CNC(=O)c1ccco1)N1CCCC1 (configuration not stated) | -11 | -31 | 73* | 18 | -30 | -8
COc1cccc(CCc2nnc(CCC(=O)N3CCCC3c3nccs3)o2)c1 (configuration not stated) | -4 | 7 | 0 | 1 | 5 | -6
CCN(CC)CCNC(=O)C1(c2ccccc2)CCCCC1 | -13 | -27 | 40* | 23 | -23 | -8
COc1ccc(CCNC(=O)c2cc3c(=O)n4ccccc4nc3n(CCCN3CCOCC3)c2=N)cc1OC | -1 | 5 | -4 | 5 | 1 | -6
COC(=O)c1ccccc1OCCN1CCCCCC1 | -9 | -2 | -4 | -8 | -5 | -9
CSc1sc(-c2nnc(SCC(=O)Nc3ccc(Cl)cc3)n2C)c2c1C=CCC2 | 2 | 7 | -1 | 5 | 0 | -5
Cc1ccc2c(c1)[C@H]1[C@H](CO2)[C@H](c2ccccc2)[C@]2(C)C(=O)Nc3ccc(Cl)cc3C(=O)N12 | -3 | -32 | 35* | 13 | -22 | -6
O=C(CCSc1ccccn1)c1ccccc1 | -11 | -16 | 5 | 28* | 1 | -10
Cc1ccc(NS(=O)(=O)c2cc(C(=O)N(C)C)ccc2C)cc1C | 0 | 6 | -2 | 4 | 3 | -3
